RAD54 inh – inhibitors of human RAD54 branch migration, primary screen, biochemical, fluorescence, single point | 360,000 tested, 0.14% active | RAD54 Holliday junction branch migration, FAM/BHQ fluorescence | DNA repair and recombination protein RAD54-like (Homo sapiens), Q92698 | inhibition, % at 10.4 µM;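 active means mean normalized replicate activity at least 40 and at least half of replicates scoring 40 or more; inconclusive means only one of the two criteria met; inactive means mean below 40 and under half of replicates reaching 40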;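 further: 0% = median of neutral control wells and 100% = median of positive control wells; inhibitors cause a drop in the FAM fluorescence signal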
SR-BI DiI-HDL act – activators of SR-BI mediated DiI-HDL uptake, primary screen, ldlA[mSR-BI] CHO cells, DiI fluorescence | 3 h; 100 = double the neutral-control signal | activation, % at 12.5 µM | 320,000 tested, 0.096% active;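 active means mean replicate activation of at least 60% and every replicate at or above 60%; inconclusive means mean or all-replicate condition met, but not both; inactive means mean below 60% and not all replicates reaching 60%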;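 further: 0% = median plate neutral-control signal and 100% = twice that signal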
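system = CHO ldlA[mSR-BI] cells, LDL receptor-null, SR-BI overexpressing | medium = Ham's F12 with 0.5% BSA, HEPES 25 mM, pH 7.4 | probe or stimulus = DiI-HDL 10 µg/mL | compound dosing = single-point compound dose | incubation = compound exposure 3 h, 37 °C | technique = DiI fluorescence, bottom read | read-out = cell-associated DiI fluorescence as measure of HDL uptake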
S100A4 inh HTS – inhibitors of S100A4-myosin IIA peptide binding, primary screen, biochemical, fluorescence polarization, TAMRA-MyoIIA peptide | 360,000 tested, 0.14% active | inhibition, % at 10.7 µM | Protein S100-A4 (Homo sapiens), P26447;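 active means mean inhibition of at least 70% across replicates, with every replicate also reaching that level; inconclusive means mean inhibition reaches 70% but some replicates fall short; inactive means mean inhibition below 70%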
Target sequence (P26447 whole entry, looked up): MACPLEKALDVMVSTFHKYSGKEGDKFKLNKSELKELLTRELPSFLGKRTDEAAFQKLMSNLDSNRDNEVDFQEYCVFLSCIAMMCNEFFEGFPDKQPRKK
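Test system: S100A4 monomer protein; Medium: HEPES pH 7.2 with CaCl2, KCl, NaCl, DTT, Triton; Probe or stimulus: TAMRA-labelled myosin IIA heavy-chain peptide probe, 5 nM; Doses: one dose per compound; Times: polarization read 5 min after assay mix addition, stable 5–60 min; Benchmarks: neutral control DMSO, positive control TFP.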
SR-BI HDL uptake – inhibitors of SR-BI mediated HDL lipid uptake, primary screen, ldlA[mSR-BI] cells, fluorescence, single point | Scavenger receptor class B member 1 (Mus musculus), Q61009 | ldlA[mSR-BI] CHO cells, DiI-HDL uptake fluorescence, 3 h | inhibition, % at 12.5 µM | 320,000 tested, 0.96% active | AID 488896, 2010;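 active means mean replicate inhibition of at least 70% and a set share of replicates each scoring 70 or more; inconclusive means meets just one of the two criteria; inactive means fails both criteria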;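 further: 0% = median of neutral control wells and 100% = median of positive control wells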
dFosB act – activators of delta FosB homodimer, primary screen, biochemical, fluorescence polarization, TAMRA-CDK5 oligo, single point; purified delta FosB; percent of positive-control signal above neutral wells; Protein FosB (Mus musculus), P13346; 340,000 tested, 0.99% active; activation, % at 25 µM;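 active means mean activation above about 17%, with every replicate also reaching it, limit read from the data, passing the limit was not always enough; inconclusive means only one of the two conditions met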
Target sequence (P13346 whole entry, looked up): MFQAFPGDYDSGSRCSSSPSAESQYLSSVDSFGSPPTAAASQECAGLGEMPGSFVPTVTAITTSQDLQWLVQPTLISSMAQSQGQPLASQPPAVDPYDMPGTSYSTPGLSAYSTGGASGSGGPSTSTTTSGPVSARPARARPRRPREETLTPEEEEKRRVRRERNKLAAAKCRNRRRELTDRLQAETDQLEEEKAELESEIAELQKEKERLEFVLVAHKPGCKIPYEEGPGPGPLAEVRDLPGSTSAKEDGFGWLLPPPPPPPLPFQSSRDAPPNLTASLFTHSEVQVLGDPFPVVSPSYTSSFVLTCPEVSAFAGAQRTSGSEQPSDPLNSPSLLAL
PvdQ acylase – P. aeruginosa PvdQ acylase inhibitors, primary screen, biochemical, fluorescence, plate reader and imaging, single point. PvdQ acylase [Pseudomonas aeruginosa LESB58]. purified PvdQ acylase. inhibition, % at 10 µM. 340,000 tested, 0.063% active. AID 488965, 2010; in the data active means inhibition above about 30%, passing the limit was not always enough; inconclusive means no clear call, values can overlap the other calls;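 further: 0% = vehicle neutral wells and 100% = reference inhibitor wells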
* = called active by the depositor; i = inactive; ? = inconclusive; · = no result shown; + = active, no number; ! = repeats disagree. In the library only some 1.6% were active in any assay of this set; here they are far more common.

SMILES	RAD54 inh	SR-BI DiI-HDL act	S100A4 inh HTS	SR-BI HDL uptake	dFosB act	PvdQ acylase
CC(C)c1ccc(/C=C/C(=O)Nc2nncs2)cc1	3	·	0	·	4	7
COc1ccc(OCC(=O)Nc2ccc3c(c2)nc(CCN2CCN(c4ccccn4)CC2)n3C)cc1	-1	·	-4	·	·	·
O=C(Nc1ccccc1N1CCN(c2ccccc2)CC1)c1ccccc1F	·	-75	-7	75*	-4	10
Cc1cc(C)nc(N/N=C/C2=C(N3CCOCC3)C(=C\c3ccc(Cl)cc3)/CC2)n1	·	-74	·	74*	-10	-9
COc1cc2c(cc1OC)-c1cc(Nc3ccccc3C)nc(=O)n1CC2	-14	-32	-9	32	-2	-10
Cc1ccc(NC(=O)Nc2ccc3c(c2)C(=O)N(C)[C@@H]2CC[C@@H](CC(=O)NCC(F)(F)F)O[C@H]2CO3)cc1	-3	·	-1	·	·	·
COCCCNc1c2c3c(cccc3[nH]c1=O)C(=O)c1ccccc1-2	i	-14	127*	14	-170	5
CN(C)/C=C(/C#N)C(=O)c1cccc(Oc2ccc(C(C)(C)C)cc2)c1	-7	-71	·	71*	-27	-8
Cc1nn(-c2ccccc2)c(C)c1/C=N/Nc1nc2ccccc2[nH]1	12	-57	-1	57	27*	1
Cn1nc(-c2ccc(Cl)cc2)c2cc(C(=O)NCC3CCCO3)sc21 (centres undefined)	4	-87	-4	87*	-57	-9
C[C@H]1CN([C@@H](C)CO)C(=O)c2cccc(NC(=O)C3CC3)c2O[C@@H]1CN(C)C(=O)Nc1ccc(F)cc1	-3	·	0	·	·	·
C[C@H](NC(=O)C[C@H]1C[C@@H]2c3cc(NS(C)(=O)=O)ccc3O[C@@H]2[C@H](CO)O1)c1ccccc1	-1	·	8	·	·	·
O=C(CCCN1C(=O)/C(=C/c2cccs2)SC1=S)Nc1cccc(O)c1	-9	-8	-2	8	-7	-1
CCC1CN(C(=O)NCc2ccccc2)c2cc(C)ccc2O1 (centres undefined)	-11	-14	-18	14	-4	-17
CS(=O)(=O)Nc1ccc2c(c1)[C@H]1C[C@@H](CC(=O)NCc3ccccn3)O[C@@H](CO)[C@H]1O2	-17	·	1	·	·	·
Cc1cc2c(c(=O)n1Cc1ccccn1)C(c1ccc3c(c1)OCO3)C(C#N)=C(N)O2 (centres undefined)	-11	·	·	·	-3	-22
O=C(C[C@H]1CC[C@H](NC(=O)C2CCOCC2)[C@@H](CO)O1)Nc1nccs1	-10	·	10	·	·	·
CCCNC(=O)N1C[C@H](O)COC[C@H]2O[C@H](CC(=O)N[C@@H]3CCN(Cc4ccccc4)C3)CC[C@@H]21	10	·	2	·	·	·
O=C1c2ccccc2C(=O)c2c(NCCCN(CCO)CCO)cccc21	·	-41	-39	41	56*	-2
COc1ccc(NC(=O)N2CCN(c3nc(-c4cccc(OC)c4)cs3)CC2)cc1	0	-71	·	71*	-9	-16
O=C(CNC(=O)c1ccc(Cl)cc1Cl)OCc1cn2cc(Br)ccc2n1	-3	13	74*	-13	-8	-14
CC1C(=O)C(C)C(c2cc(Cl)ccc2O)NC1c1cc(Cl)ccc1O (centres undefined)	7	-86	-2	86*	20*	-9
C[C@@H]1CN([C@@H](C)CO)C(=O)c2cc(NC(=O)CCCN(C)C)ccc2O[C@@H]1CN(C)C(=O)Nc1ccc2c(c1)OCO2	·	·	-7	·	·	·
CC(C)C[C@H](NC(=O)C1(c2ccccc2)CCN(C(=O)[C@H]2CSCN2C(=O)OC(C)(C)C)CC1)C(=O)O	-8	16	-4	-16	3	-3
CCN(CC)S(=O)(=O)c1cc(C(=O)NC2=NCCS2)ccc1Cl	-1	-74	·	74*	-11	-13
SMILES	RAD54 inh	SR-BI DiI-HDL act	S100A4 inh HTS	SR-BI HDL uptake	dFosB act	PvdQ acylase
C[C@@H](NC(=O)C[C@@H]1CC[C@@H](NC(=O)Cc2ccccn2)[C@H](CO)O1)c1ccccc1	-2	·	27	·	·	·
CSc1ncccc1C(=O)Nc1nc2c(C)cccc2s1	·	-73	-1	73*	-10	6
O=C(C[C@@H]1C[C@@H]2c3cc(NS(=O)(=O)c4ccc(F)cc4)ccc3O[C@@H]2[C@H](CO)O1)NCC1CC1	-4	·	·	·	·	·
O=C(NCC[C@@H]1CC[C@@H](NS(=O)(=O)c2ccc(F)cc2)[C@H](CO)O1)c1ccccc1F	·	·	1	·	·	·
COc1cccc(N2CCN(S(=O)(=O)c3cc4c(cc3C)N(C)CCO4)CC2)c1	18	-18	-1	18	-7	14
CC(C)n1ncc2c(C(=O)Nc3cccc(C#N)c3)cc(C3CC3)nc21	-11	-75	-7	75*	-6	-11
CCOc1ccccc1NC(=O)c1ccc(S(=O)(=O)N2CCCCC2)cc1	-8	-76	3	76*	-6	-1
C[C@H](CO)N1C[C@H](C)[C@H](CN(C)S(C)(=O)=O)Oc2ccc(NS(=O)(=O)c3ccccc3)cc2CC1=O	6	·	-8	·	·	·
CC(=O)c1cccc(NC(=O)/C=C/c2ccc(S(=O)(=O)N3CCOCC3)cc2)c1	12	-72	7	72*	-23	-10
COc1ccccc1NC(=O)N[C@@H]1C=C[C@@H](CC(=O)N2CCC(Cc3ccccc3)CC2)O[C@@H]1CO	·	·	-21	·	·	·
Cc1cccc(C(C#N)c2ccc(Cl)nn2)c1 (centres undefined)	·	2	1	-2	-5	89*
COc1ccc(/C=C/C(=O)NCC(=O)N/N=C/c2cc(Br)ccc2OCc2ccccc2)cc1	·	-79	·	79*	2	9
COc1cccc(N2CCN(c3ncnc4c3[nH]c3ccc(F)cc34)CC2C)c1 (centres undefined)	0	-72	·	72*	-10	-9
C[C@@H]1CCCCO[C@@H](CN(C)C(=O)Cc2ccccc2)[C@H](C)CN([C@@H](C)CO)C(=O)c2cc(NC(=O)Cc3ccccc3)ccc2O1	-6	·	126*	·	·	·
O=C(Nc1ccc(N2CCOCC2)c(Cl)c1)c1cc2ccccc2o1	-3	-85	·	85*	-3	-8
Cc1ccc(/C=C/c2nnc(-c3ccccc3)o2)cc1	3	3	·	-3	-6	11
COc1ccc(-c2ccc3c(c2)[C@@H]2[C@@H](CCN2C(=O)c2ccc4c(c2)OCO4)[C@@H](CO)N3C)cc1	6	·	-1	·	·	·
C[C@@H]1CN([C@H](C)CO)C(=O)c2cccc(NC(=O)NC3CCCCC3)c2O[C@@H]1CN(C)Cc1ccc2c(c1)OCO2	13	·	3	·	·	·
Cc1cc(C)nc(SCC(=O)N/N=C/c2cc(C)n(-c3ccccc3C)c2C)n1	-2	-85	·	85*	-7	8
CCCCCN=C(N)N/N=C/c1c[nH]c2ccc(OC)cc12	24	-26	9	26	18*	-10
COc1cc(/C=C(/C#N)c2ccc(F)cc2)ccc1Oc1ccc([N+](=O)[O-])cn1	·	-85	9	85*	-2	-12
COc1ccc(NC(=O)N(C)C[C@H]2OCCCC[C@@H](C)Oc3ccc(NC(=O)NC4CCCCC4)cc3C(=O)N([C@H](C)CO)C[C@@H]2C)cc1	5	·	134*	·	·	·
COc1ccc(NC(=S)NCc2ccc(S(N)(=O)=O)cc2)cc1OC	7	2	-24	-2	3	-10
O=C(O)c1cc([N+](=O)[O-])cc2ccccc12	-4	90*	5	-90	-2	-17
CN(C)C(=O)[C@H]1[C@H](CO)[C@H]2Cn3c(ccc(-c4ccccc4)c3=O)[C@@H]1N2C(=O)C1CCC1	10	·	-4	·	·	·
